Reference: ChEMBL document CHEMBL4823247, “Natural Isoflavones and Semisynthetic Derivatives as Pancreatic Lipase Inhibitors” (J Nat Prod, 2021)
Activity calls are given as the source filed them. The rule behind the calls is not given here.

Legend:
[1] = Inhibition of pig pancreatic lipase type 2 using p-nitrophenyl butyrate as substrate preincubated with enzyme for 10 mins followed by susbtrate addition and measured after 30 mins by spectrophotometric analysis; parameters: species or system Sus scrofa
Procedure, shortened: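 PL (300 U/mL stock, in 50 mM phosphate buffer pH 7.2) was preincubated with compound aliquots (MeOH or MeOH:DMSO 95:5 stocks) for 10 min at 37 °C. p-Nitrophenyl butyrate (3.2 mM stock) was then added and incubated 30 min at 37 °C with shaking, read at 405 nm. Five concentrations per compound, in triplicate. % inhibition was taken from absorbance vs no-compound control, and IC50 by regression.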

Sus scrofa [2] = species: Sus scrofa; experiment: Binding affinity to pig pancreatic lipase type 2 assessed as binding constant at 37 degC measured after 1 min by Stern-Volmer plot analysis
Procedure, shortened: (§1)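 Intrinsic Trp fluorescence titration of PL, 1.1 μM in 0.1 M phosphate buffer with 0.1 M NaCl, pH 7.4, by successive 1 or 2 μL additions of compound. Run at 27, 32 and 37 °C, each in triplicate. Excitation 285 nm, slits 10 nm. Spectrum recorded 1 min after each addition. Intensity at the emission maximum was used for Stern–Volmer plots.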

Sus scrofa [3] = species: Sus scrofa; experiment: Binding affinity to pig pancreatic lipase type 2 assessed as decrease in fluorescence intensity at 32 degC measured after 1 min by fluorescence spectral analysis; procedure, shortened: as §1
Sus scrofa [4] = species: Sus scrofa; experiment: Binding affinity to pig pancreatic lipase type 2 assessed as bathochromic shift of maximum fluorescence intensity at 32 degC measured after 1 min by fluorescence spectral analysis; procedure, shortened: as §1
Sus scrofa [5] = species: Sus scrofa; experiment: Binding affinity to pig pancreatic lipase type 2 assessed as binding constant at 32 degC measured after 1 min by Stern-Volmer plot analysis; procedure, shortened: as §1
Sus scrofa [6] = species: Sus scrofa; experiment: Binding affinity to pig pancreatic lipase type 2 assessed as binding constant at 27 degC measured after 1 min by Stern-Volmer plot analysis; procedure, shortened: as §1
Sus scrofa [7] = species: Sus scrofa; experiment: Binding affinity to pig pancreatic lipase type 2 assessed as bathochromic shift of maximum fluorescence intensity at 37 degC measured after 1 min by fluorescence spectral analysis; procedure, shortened: as §1
Sus scrofa [8] = species: Sus scrofa; experiment: Binding affinity to pig pancreatic lipase type 2 assessed as decrease in fluorescence intensity at 37 degC measured after 1 min by fluorescence spectral analysis; procedure, shortened: as §1
Sus scrofa [9] = species: Sus scrofa; experiment: Binding affinity to pig pancreatic lipase type 2 assessed as decrease in fluorescence intensity at 27 degC measured after 1 min by fluorescence spectral analysis; procedure, shortened: as §1
Sus scrofa [10] = species: Sus scrofa; experiment: Binding affinity to pig pancreatic lipase type 2 assessed as Stern-Volmer quenching constant at 27 degC measured after 1 min by Stern-Volmer plot analysis; procedure, shortened: as §1
Sus scrofa [11] = species: Sus scrofa; experiment: Binding affinity to pig pancreatic lipase type 2 assessed as Stern-Volmer quenching constant at 32 degC measured after 1 min by Stern-Volmer plot analysis; procedure, shortened: as §1
Sus scrofa [12] = species: Sus scrofa; experiment: Binding affinity to pig pancreatic lipase type 2 assessed as quenching rate constant at 32 degC measured after 1 min by Stern-Volmer plot analysis; procedure, shortened: as §1
Sus scrofa [13] = species: Sus scrofa; experiment: Binding affinity to pig pancreatic lipase type 2 assessed as quenching rate constant at 27 degC measured after 1 min by Stern-Volmer plot analysis; procedure, shortened: as §1
Sus scrofa [14] = species: Sus scrofa; experiment: Binding affinity to pig pancreatic lipase type 2 assessed as bathochromic shift of maximum fluorescence intensity at 27 degC measured after 1 min by fluorescence spectral analysis; procedure, shortened: as §1
Sus scrofa [15] = species: Sus scrofa; experiment: Binding affinity to pig pancreatic lipase type 2 assessed as Stern-Volmer quenching constant at 37 degC measured after 1 min by Stern-Volmer plot analysis; procedure, shortened: as §1
[16] = Competitive inhibition of pig pancreatic lipase type 2 using varying concentrations of p-nitrophenyl butyrate as substrate measured every 1 min for 30 mins by Lineweaver-Burk plot analysis; parameters: species or system Sus scrofa
Procedure, shortened: (§2)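 A405 was read every 1 min for 30 min. Mode of inhibition was from Lineweaver–Burk plots of 1/v0 vs 1/[S]. Ki and K'i were obtained from replots of slope and y-intercept versus inhibitor concentration.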

Sus scrofa [17] = species: Sus scrofa; experiment: Binding affinity to pig pancreatic lipase type 2 assessed as quenching rate constant at 37 degC measured after 1 min by Stern-Volmer plot analysis; procedure, shortened: as §1
[18] = Non-competitive inhibition of pig pancreatic lipase type 2 using varying concentrations of p-nitrophenyl butyrate as substrate measured every 1 min for 30 mins by Lineweaver-Burk plot analysis; parameters: species or system Sus scrofa; procedure, shortened: as §2

Row | SMILES | IC50 [1] [µM] | Ka (Sus scrofa [2]) | Activity (Sus scrofa [3]) | Activity (Sus scrofa [4]) | Ka (Sus scrofa [5]) | Ka (Sus scrofa [6]) | Activity (Sus scrofa [7]) | Activity (Sus scrofa [8]) | Activity (Sus scrofa [9]) | KSV (Sus scrofa [10]) | KSV (Sus scrofa [11]) | Kq (Sus scrofa [12]) | Kq (Sus scrofa [13]) | Activity (Sus scrofa [14]) | KSV (Sus scrofa [15]) | Ki [16] [µM] | Kq (Sus scrofa [17]) | Ki [18] [µM]
1 | CCCCCCCCCCC[C@@H](C[C@@H]1OC(=O)[C@H]1CCCCCC)OC(=O)[C@H](CC(C)C)NC=O [ORLISTAT] | 0.6 |  |  |  |  |  |  |  |  |  |  |  |  |  |  |  |  | 
2 | O=c1c(-c2ccc(O)c(O)c2)coc2cc(O)ccc12 | 70 |  |  |  |  |  |  |  |  |  |  |  |  |  |  |  |  | 
3 | COc1ccc(-c2coc3c(Br)c(O)ccc3c2=O)cc1Br | 100 |  |  |  |  |  |  |  |  |  |  |  |  |  |  |  |  | 
4 | O=c1c(-c2ccc(O)cc2)coc2cc(O)cc(O)c12 [GENISTEIN] | 60 | 0.44 10^4L/mol | Active | Active | 0.87 10^4L/mol | 1.24 10^4L/mol | Active | Active | Active | 1.88 10^4L/mol | 1.5 10^4L/mol | 0.94 10^13L/mol.s | 1.18 10^13L/mol.s | Active | 1.07 10^4L/mol | 80 | 0.67 10^13L/mol.s | 
5 | Cc1cc(O)cc2occ(-c3ccc(O)c(O)c3)c(=O)c12 | 92 |  |  |  |  |  |  |  |  |  |  |  |  |  |  |  |  | 
6 | COc1ccc(-c2coc3cc(O)ccc3c2=O)cc1 [FORMONONETIN] | 120 | 0.27 10^4L/mol | Active | Active | 0.22 10^4L/mol | 0.16 10^4L/mol | Active | Active | Active | 0.72 10^4L/mol | 1.02 10^4L/mol | 0.64 10^13L/mol.s | 0.45 10^13L/mol.s | Active | 1.06 10^4L/mol | 640 | 0.66 10^13L/mol.s | 2900
7 | O=c1c(-c2ccc(O)cc2)coc2cc(O)ccc12 [DAIDZEIN] | 83 | 1.02 10^4L/mol | Active | Active | 1.2 10^4L/mol | 5.3 10^4L/mol | Active | Active | Active | 8.95 10^4L/mol | 4.94 10^4L/mol | 3.11 10^13L/mol.s | 5.62 10^13L/mol.s | Active | 4.08 10^4L/mol | 300 | 2.57 10^13L/mol.s | 630
8 | COc1ccc2c(=O)c(-c3ccc(OC)c(OC)c3)coc2c1 | 360 |  |  |  |  |  |  |  |  |  |  |  |  |  |  |  |  | 
9 | O=c1c(-c2cc(Br)c(O)c(Br)c2)coc2c(Br)c(O)ccc12 | 63 | 3.21 10^4L/mol | Active | Active | 1.99 10^4L/mol | 0.32 10^4L/mol | Active | Active | Active | 0.58 10^4L/mol | 0.96 10^4L/mol | 0.6 10^13L/mol.s | 0.36 10^13L/mol.s | Active | 1.11 10^4L/mol | 90 | 0.7 10^13L/mol.s | 1200
10 | CC(=O)Oc1ccc2c(=O)c(-c3ccc(OC(C)=O)c(OC(C)=O)c3)coc2c1 | 122 |  |  |  |  |  |  |  |  |  |  |  |  |  |  |  |  | 
11 | COc1ccc(-c2coc3c(O)c(O)ccc3c2=O)cc1 | 93 |  |  |  |  |  |  |  |  |  |  |  |  |  |  |  |  | 
12 | COc1ccc(-c2coc3c(Br)c(O)ccc3c2=O)cc1 | 87 | 1.47 10^4L/mol | Active | Active | 8.47 10^4L/mol | 12.4 10^4L/mol | Active | Active | Active | 4.69 10^4L/mol | 3.34 10^4L/mol | 2.1 10^13L/mol.s | 2.95 10^13L/mol.s | Active | 2.29 10^4L/mol | 320 | 1.43 10^13L/mol.s | 1900
